Hits are enriched below; roughly 9.6% of the tested compounds scored in any of these assays.
MT stabilize HCS = microtubule stabilizers in HeLa cells, primary screen, imaging, high-content imaging | HeLa tubulin immunostaining HCS, 24 h; share of cells brighter than vehicle mean+2SD | 200,000 tested, 0.83% active | AID 2205, 2009 | % tubulin-high responders, % at 10 µM;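 active = plate Z-score above 3 for both tubulin-high and condensed-nucleus cell shares, with cell loss under 80%, at 10 µM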;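 also: anti alpha tubulin signal scored within the nucleus-defined area of each cell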
b-catenin transl = modulators of beta-catenin nuclear translocation, primary screen, imaging, HeLa cells, immunofluorescence, high-content; 190,000 tested, 0.3% active; nuclear translocation activity, % at 5 µM; AID 1665, 2009;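 active = nuclear translocation activity above 50% at 5 µM, with a well cell count of 50 or more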;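 also: per-cell ratio of nuclear to cytoplasmic median beta-catenin stain intensity; plate controls were DMSO negative control for no effect and GSK-3 inhibitor IX positive control for full effect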
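System: Human HeLa cells, endogenous beta-catenin | Compound dosing: 5 µM primary, 0.02–20 µM confirmation | Timing: 24 h compound exposure at 37°C, 5% CO2 | Measured by: Fluorescence imaging of beta-catenin antibody stain plus DAPI | Read-out basis: % activation of per-cell nuclear versus cytoplasmic median beta-catenin signal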
Ba/F3 V617F tox = reduced viability of JAK2V617F-dependent Ba/F3 cells, primary screen, JAK2V617F inhibitor project, cell-based, Ba/F3 EpoR-JAK2V617F, luminescence | 220,000 tested, 1.1% active | ATP luminescence | inhibition, % at 5.6 µM;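 active = inhibition above the campaign mean plus 3 SD over all tested compounds, cut at about 24% in these data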;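 also: cytokine-independent growth of Ba/F3 cells driven by EpoR plus mutant JAK2; 0% = DMSO-treated cells and 100% = JAK inhibitor I control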
BaF3 parental = parental Ba/F3 cell viability inhibition, counter-screen for JAK2V617F inhibitor project, murine pro-B, CellTiter-Glo luminescence | CellTiter-Glo ATP luminescence | 220,000 tested, 1.1% active | inhibition, % at 5.6 µM;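 active = inhibition above a per-campaign cutoff, the mean inhibition of all tested compounds plus 3 SD, cut at about 27% in these data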;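 also: 0% = DMSO wells and 100% = JAK Inhibitor I control wells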
L major viab = Leishmania major promastigote growth inhibition, primary screen. Leishmania major promastigotes, resazurin fluorescence viability. inhibition, % at 10 µM. 200,000 tested, 9% active. AID 1063, 2008; in the data active = inhibition above about 50%;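 also: promastigotes grown with compound for 44 hours at 28 °C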
APP transl inh = inhibitors of APP translation via 5'UTR reporter, primary screen, APP 5'UTR luciferase, SH-SY5Y cells; inhibition, % at 2 µM; 190,000 tested, 0.82% active; SH-SY5Y APP 5'UTR-luciferase reporter, luminescence;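 active = inhibition above a set limit, derived from the sample mean plus 3 SD, cut at about 45% in these data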
The depositor's hits bear a star; / = no result given.

SMILES	MT stabilize HCS	b-catenin transl	Ba/F3 V617F tox	BaF3 parental	L major viab	APP transl inh
N#Cc1ccc(Cl)cc1NC(=O)COC(=O)c1ccc(S(=O)(=O)N2CCCC2)cc1	2	-1	4	7	-6	-7
COc1ccc(NC(=S)N(CCN(C)C)C(C)c2ccco2)cc1Cl (centres undefined)	3	-1	-2	5	67*	-10
CC(C)=CC(=O)N1CCC(N2CCC(C(=O)N3CCOCC3)CC2)CC1	1	-2	-2	0	-2	15
C[N+]1(CC(=O)OC2CCCCCCCCCCC2)CCCC1	4	/	73*	72*	100*	-3
CC(C)c1nnc(NC(=O)c2c(O)c3cccc4c3n(c2=O)CCC4)s1	4	1	-5	1	72*	-18
CSc1cc(C)c(OCC(=O)Nc2ccc(NC(C)=O)cc2)c(C)c1	4	-1	0	6	-9	3
Cc1nc2nc(SCC(=O)NCc3ccco3)nn2c(C)c1Cc1c(F)cccc1Cl	20	1	-1	4	18	-8
CCN(C(=O)c1cnc(OC)cc1C(F)(F)F)c1ccc(Cl)cc1Cl	/	2	1	2	/	/
O=C(CSc1nnc(COc2cccc3cccnc23)o1)N1CCc2ccccc21	2	-3	0	94*	-5	7
Cc1ccc(C(=O)Nc2cccc(C(F)(F)F)c2)cc1NC(=O)c1csc(-c2ccncc2)n1	/	70*	/	/	/	/
O=C(Cc1ccc(Br)cc1)Nc1ccc(S(=O)(=O)NCC2CCCO2)cc1 (centres undefined)	2	1	-2	5	-2	11
Cc1[nH]c2ccccc2c1C(=O)CN1CCN(C2CCCCC2)CC1	1	-3	-2	1	-4	20
O=C(Nc1cccc2ccccc12)c1ccc([N+](=O)[O-])s1	3	1	4	5	100*	25
COc1ccc(-n2nnnc2/C=C\Nc2ccccc2C(=O)c2ccccc2)cc1	21*	62*	5	8	6	38
CC1CCC(C(C)C)C(OC(=O)CSc2nc(N)cc(=O)[nH]2)C1 (centres undefined)	3	-1	2	2	-4	-5
CCOc1ccc2ccccc2c1CNc1nnnn1CC	3	-1	4	-2	6	-8
COCCN1C=C(C(=O)OC)C(c2ccc3c(c2)OCO3)C(C(=O)OC)=C1	4	-1	-1	-1	7	-19
COc1ccccc1Nc1nc2nonc2nc1N1CCCCC1C (centres undefined)	2	-1	0	9	91*	5
O=C(OCCN1C(=O)c2cccc3c(N4CCOCC4)ccc(c23)C1=O)c1ccc(Cl)cc1Cl	16*	80*	-3	0	5	94*
CC(=O)Nc1ccc(/C(C)=N/Nc2nc(Nc3cccc4ccccc34)nc(N3CCOCC3)n2)cc1	6	/	-2	3	58*	11
COC(=O)c1[nH]c2cccc(OC)c2c1NC(=O)CCN1CCSCC1	/	-4	-4	-2	/	/
COc1ccc(N(C(C)=O)S(=O)(=O)c2cc(OC)ccc2OC)cc1	3	-2	-3	4	0	7
CCN(CC)S(=O)(=O)c1cc(C(=O)Nc2ccccc2[N+](=O)[O-])ccc1Cl	7	1	-1	2	78*	-28
CCOC(=O)c1cnc2ccccc2c1NCCO	3	0	-5	3	-3	-5
CCc1nnc(NS(=O)(=O)c2ccc(N/C=C\C(=O)c3ccc4ccccc4c3)cc2)s1	3	-5	-1	1	54*	9
COCCNC(=O)/C(C#N)=C\c1ccc(CNS(=O)(=O)c2ccc(C)cc2)o1	4	1	0	6	-4	-19
COC(=O)C1=CN(Cc2cccs2)C=C(C(=O)OC)C1c1ccc(OC)cc1OC	2	-1	-4	-1	98*	10
CCC(=O)NC(=S)Nc1ccc(NC(=O)c2ccccc2[N+](=O)[O-])cc1	4	-1	-2	4	-1	-7
COc1c(F)c(F)c(C(=O)Nc2ccc(NC(=O)c3ccco3)cc2)c(F)c1F	2	/	3	7	64*	-8
